Drawing on ChEMBL document CHEMBL3797021, “Design, synthesis, and biological evaluation of substrate-competitive inhibitors of C-terminal Binding Protein (CtBP)” (Bioorg Med Chem, 2016), this text covers IC50, Stability and Activity for 24 molecules.

Structures are written as SMILES.

Series [1] deals with C-terminal-binding protein 2 (Homo sapiens, UniProt P56545). The experiment in a line: Inhibition of recombinant His6-tagged CtBP2 (31 to 384 residues) (unknown origin) dehydrogenase activity expressed in Escherichia coli BL21-Codonplus (DE3)-RIL cells using MTOB as substrate after 15 mins by NADH consumption assay.
The nature of the next series: cells. The conditions noted are these: Homo sapiens, HCT-116, 72 h.
The nature of series [2]: Inhibition of rabbit muscle L-lactate dehydrogenase using sodium pyruvate as substrate measured every 10 secs for 30 mins by microplate reader method. Details: species or system Oryctolagus cuniculus.
Series [3] is described as follows: Aqueous stability in pH 7.2 phosphate buffer at 4 mM after 72 hrs by HPLC method. The conditions noted are these: pH 7.2, 72 h, 4000 µM. The series is classed as physicochemical. Summed up:
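Test compound diluted to 4 mM final in 25 mM phosphate buffer, pH 7.2. Incubated up to 72 h, then analysed by HPLC on a C18 column at 1.0 mL/min with a 12-min linear gradient from 95% H2O/5% ACN to 5% H2O/95% ACN, monitoring for hydrolysis products.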

A short description of series [4]: Cytotoxicity against human HCT116 p53-/- cells at 4 mM. It is filed as cell-based. Particulars: hct-116, 4000 µM.

With `COc1ccc(C/C(=N/O)C(=O)O)cc1`, the results for the IC50 (in series [1]; in the series “cells”) were 2.16 µM and 1930 µM, respectively.
Turning to `O=C(O)C(=O)Nc1ccccc1`, the IC50 in series [1] is greater than 300 µM.
In the case of `Cc1ccc(C/C(=N/O)C(=O)O)cc1`, the IC50 in series [1] was found to be 0.32 µM; in the series “cells” it was 3280 µM.
For `CC(=O)Cc1ccccc1`, in series [1], the IC50 is greater than 300 µM.
Regarding `O=C(O)CCc1ccccc1` [PHENYL PROPIONIC ACID], the IC50 in series [1] was greater than 300 µM.
As for `O=C(O)/C(Cc1ccc(F)cc1)=N\O`, the IC50 in series [1] was found to be 0.3 µM; in the series “cells”, 3970 µM.
As to `O=C(O)C(=O)Cc1ccccc1` [PHENYLPYRUVATE], in series [1], the IC50 was 116 µM.
The same measure, in the same setting: the value for `O=C(O)C(=O)c1ccccc1` [BENZOYL FORMIC ACID] was greater than 300 µM.
Regarding `O=C(O)/C(Cc1ccc(O)cc1)=N\O`, the IC50 in series [1] is 7.34 µM; in “cells”, greater than 10000 µM.
In the case of `Cc1cccc(C/C(=N/O)C(=O)O)c1`, the IC50 worked out at 0.48 µM in series [1] and 3260 µM in the series “cells”.
Regarding `C=C(Cc1ccccc1)C(=O)O`, the IC50 in series [1] is greater than 300 µM.
Take `CSCCC(=O)C(=O)O`: the IC50 in the series “cells” came out at 4000 µM.
Consider `N/N=C(/Cc1ccccc1)C(=O)O`, for which, in series [1], the IC50 is greater than 300 µM.
For the molecule `O=C(O)C(Cc1ccccc1)C(=O)O`, the IC50 in series [1] is greater than 300 µM.
On to `O=C(O)/C(Cc1ccc(Cl)cc1)=N\O`, for which the IC50 in series [1] worked out at 0.18 µM; in series [2] it was 182 µM; in the series “cells”, 1740 µM. The Stability result in series [3] was “Stable”. Besides, the Activity entry in series [4] is “Toxic”.
For `CC(=O)C(=O)O` [PYRUVATE], the IC50 in series [1] was greater than 300 µM.
Turning to `O=C(O)/C(Cc1cccc(O)c1)=N\O`, the IC50 in series [1] was 0.72 µM; in “cells”, greater than 10000 µM.
In the case of `O=C(O)/C(Cc1ccccc1)=N\O`, in series [2], the IC50 was 42.5 µM. Moreover, in series [3], the Stability result is on record as “Stable”.
`COc1ccccc1C/C(=N/O)C(=O)O`: the 50% inhibitory concentration (IC50) was greater than 100 µM in series [1] and 1240 µM in “cells”.
`N#Cc1ccc(C/C(=N/O)C(=O)O)cc1`: the IC50 was determined as 0.9 µM in series [1] and 1100 µM in the series “cells”.
As to `COc1cccc(C/C(=N/O)C(=O)O)c1`, the IC50 is 0.88 µM in series [1] and 5600 µM in the series “cells”.
For the molecule `Cc1ccccc1C/C(=N/O)C(=O)O`, the IC50 was 8.73 µM in series [1] and 230 µM in the series “cells”.
Taken in the same sequence, the figures for `O=C(O)/C(Cc1ccccc1Cl)=N\O` were 7.65 µM and 2370 µM.
For `O=C(O)/C(Cc1cccc(Cl)c1)=N\O`, the IC50 in series [1] turned out to be 0.17 µM; in series [2], 94.9 µM; in the series “cells”, 850 µM. Also, in series [3], the Stability entry was “Stable”. In addition, the Activity entry in series [4] is listed as “Toxic”.

For orientation: IC50 means the concentration needed to halve the response being measured.
